Reference: ChEMBL document CHEMBL3593210, “Pentamidine analogs as inhibitors of [(3)H]MK-801 and [(3)H]ifenprodil binding to rat brain NMDA receptors” (Bioorg Med Chem, 2015)
pIC50: −log10 of the molar value.

Columns and labels:
Glutamate NMDA receptor [1] = test: Displacement of [3H]-MK-801 from rat cortical membranes NMDA receptor by beta counting analysis in presence of 30 uM spermine
In short: (§1)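 Membranes from rat frontoparietal cortex and hippocampus, prepared in 50 mM Tris acetate pH 7.0. 5 nM [3H]MK-801 was incubated with membranes (~1 mg wet tissue) for 3 h at 23 °C in 10 mM Tris acetate pH 7.0 with 10 µM glutamate and glycine, in triplicate, with or without 30 µM spermine. Compounds were tested at 3–4 concentrations. Nonspecific binding was set with 100 µM (S)-ketamine. Bound ligand was filtered and scintillation-counted. Spermine sensitivity = IC50 (with spermine)/IC50 (without).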

Glutamate NMDA receptor [2] = test: Displacement of [3H]-ifenprodil from rat cortical membranes NMDA receptor by beta counting analysis in absence of spermine
Glutamate NMDA receptor [3] = test: Displacement of [3H]-MK-801 from rat cortical membranes NMDA receptor by beta counting analysis in absence of spermine; in short: as §1
[4] = biological target: Glutamate NMDA receptor (Rattus norvegicus) (UniProt P35439+Q00959+Q00960+Q00961+Q62645+Q8VHN2+Q9R1M7); test: Ratio of IC50 for displacement of [3H]-MK-801 from rat cortical membranes NMDA receptor in presence of 30 uM spermine to IC50 for displacement of [3H]-MK-801 from rat cortical membranes NMDA receptor in absence of 30 spermine; in short: as §1

Row | pIC50 (Glutamate NMDA receptor [1]) | pIC50 (Glutamate NMDA receptor [2]) | pIC50 (Glutamate NMDA receptor [3]) | Ratio IC50 [4] | Compound
1 | 5.88 | 6.39 | 6.62 | 6.28 | Cc1ccc(S(=O)(=O)N(CCOc2ccc(C(=N)N)cc2)CCOc2ccc(C(=N)N)cc2)cc1
2 | 4.74 | 5.14 | 5.66 | 10.1 | N=C(N)c1ccc(COc2ccccc2OCc2ccc(C(=N)N)cc2)cc1
3 | 4.59 | 4.97 | 5.28 | 5.25 | N=C(N)c1ccc(OCc2ccc(COc3ccc(C(=N)N)cc3)cc2)cc1
4 | 3.83 | 4.11 | 5.00 | 17 | N=C(N)c1ccc(NCCCNc2ccc(C(=N)N)cc2)cc1
5 | 4.26 | 4.77 | 5.57 | 20.9 | CN(CCN(C)c1ccc(C(=N)N)cc1)c1ccc(C(=N)N)cc1
6 | 4.32 | 4.89 | 5.58 | 19.3 | CCN(CCNc1ccc(C(=N)N)cc1)c1ccc(C(=N)N)cc1
7 | 3.17 | 4.26 | 3.64 | 2.81 | N=C(N)c1ccc(NC(=O)CCCC(=O)Nc2ccc(C(=N)N)cc2)cc1

Second part, the compound before the results:

Row | Compound | pIC50 (Glutamate NMDA receptor [1]) | pIC50 (Glutamate NMDA receptor [2]) | pIC50 (Glutamate NMDA receptor [3]) | Ratio IC50 [4]
8 | N=C(N)c1ccc(OCc2ccccc2COc2ccc(C(=N)N)cc2)cc1 | 5.26 | 5.85 | 5.84 | 4
9 | N=C(N)c1ccc(NCCNc2ccc(C(=N)N)cc2)cc1 | 4.29 | 6.12 | 5.70 | 30.2
10 | N=C(N)c1ccc(NC(=O)c2cccc(C(=O)Nc3ccc(C(=N)N)cc3)n2)cc1 | 4.15 | < 4.00 | 4.24 | 1.22
11 | N=C(N)c1ccc(OCc2cccc(COc3ccc(C(=N)N)cc3)c2)cc1 | 5.17 | 5.40 | 6.10 | 9.04
12 | CC(C)NC(=N)c1ccc(NC(=O)c2cccc(C(=O)Nc3ccc(C(=N)NC(C)C)cc3)n2)cc1 | 4.13 | 4.31 | 5.16 | 10.8
13 | N=C(N)c1ccc(OC(=O)c2ccc(C(=O)Oc3ccc(C(=N)N)cc3)cc2)cc1 [BIS(4-CARBAMIMIDOYLPHENYL)TEREPHTHALATE] | 4.33 | 4.57 | 4.97 | 3.98
14 | N=C(N)c1ccc(N2CCCN(c3ccc(C(=N)N)cc3)CC2)cc1 | 5.26 | 4.72 | 6.60 | 20.4
15 | CN(CCNc1ccc(C(=N)N)cc1)c1ccc(C(=N)N)cc1 | 4.07 | 5.15 | 5.50 | 30.2
16 | NCCCCCCCCc1ccc(CCCCN)s1 | 5.21 | 4.31 | 6.28 | 15.1
17 | N=C(N)c1ccc(N2CCN(c3ccc(C(=N)N)cc3)CC2)cc1 | 4.15 | 4.77 | 5.51 | 26.2
